Measured values as given in ChEMBL document CHEMBL1649075, “Synthesis and biological evaluation of (6- and 7-phenyl) coumarin derivatives as selective nonsteroidal inhibitors of 17β-hydroxysteroid dehydrogenase type 1” (J Med Chem, 2011).
Calls of active or inactive are those of the source. No cut-off for these calls is given here.

Experiments:
17β-HSD1 (Homo sapiens) [1] = experiment: Displacement of [3H]estrone human recombinant 17beta-HSD1 expressed in Escherichia coli BL21 (DE3)-RIL at 6 uM by scintillation counting in presence of NADPH
17β-HSD1 (Homo sapiens) [2] = experiment: Displacement of [3H]estrone human recombinant 17beta-HSD1 expressed in Escherichia coli BL21 (DE3)-RIL at 0.6 uM by scintillation counting in presence of NADPH
[3] = biological target: T1, Estrogen receptor (Homo sapiens) (UniProt P03372); experiment: Displacement of [3H]estradiol from human recombinant ERalpha after 16 hrs by liquid scintillation counting relative to estradiol
T1 sequence (whole entry): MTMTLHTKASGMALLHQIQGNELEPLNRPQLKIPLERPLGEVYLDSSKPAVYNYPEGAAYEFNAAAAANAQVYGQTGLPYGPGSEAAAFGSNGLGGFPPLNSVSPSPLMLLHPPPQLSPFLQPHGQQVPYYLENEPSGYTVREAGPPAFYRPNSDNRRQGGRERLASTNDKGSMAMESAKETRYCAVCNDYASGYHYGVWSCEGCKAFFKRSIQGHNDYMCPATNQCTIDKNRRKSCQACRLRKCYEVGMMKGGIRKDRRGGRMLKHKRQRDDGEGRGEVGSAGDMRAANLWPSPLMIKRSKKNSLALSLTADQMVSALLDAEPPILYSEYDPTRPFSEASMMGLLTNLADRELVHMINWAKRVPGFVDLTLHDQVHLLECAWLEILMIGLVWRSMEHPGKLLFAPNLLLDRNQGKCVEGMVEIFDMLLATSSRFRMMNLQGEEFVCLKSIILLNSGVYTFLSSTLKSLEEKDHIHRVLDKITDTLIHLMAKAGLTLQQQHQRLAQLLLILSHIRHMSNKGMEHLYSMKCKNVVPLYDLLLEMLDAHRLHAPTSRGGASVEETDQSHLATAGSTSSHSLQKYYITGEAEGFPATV
Summary of the method: (§1)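 Recombinant human ERα or ERβ (0.9 nM) was incubated with 9 nM [2,4,6,7-³H]-E2 and test compound (10^-9 to 10^-5 M) at 4 °C, for 18 h per methods (16 h per table footnote). Nonspecific binding was set with 6 μM E2. Complexes were bound to hydroxyapatite in Tris pH 7.5, washed four times, and counted by liquid scintillation. Runs were in triplicate. RBA = IC50(E2)/IC50(compound) × 100.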

[4] = biological target: Estrogen receptor beta (Homo sapiens) (UniProt Q92731); experiment: Displacement of [3H]estradiol from human recombinant ERbeta after 16 hrs by liquid scintillation counting relative to estradiol
Summary of the method: as §1

17β-HSD2 (Homo sapiens) [5] = experiment: Displacement of [3H]estradiol human recombinant 17beta-HSD2 expressed in Escherichia coli BL21 (DE3)-RIL at 6 uM by scintillation counting in presence of NAD+
17β-HSD2 (Homo sapiens) [6] = experiment: Displacement of [3H]estradiol human recombinant 17beta-HSD2 expressed in Escherichia coli BL21 (DE3)-RIL at 0.6 uM by scintillation counting in presence of NAD+
17β-HSD2 (Homo sapiens) [7] = experiment: Displacement of [3H]estradiol human recombinant 17beta-HSD2 expressed in Escherichia coli BL21 (DE3)-RIL at 60 uM by scintillation counting in presence of NAD+

Sequence of Estrogen receptor beta (Homo sapiens) (Q92731 whole entry): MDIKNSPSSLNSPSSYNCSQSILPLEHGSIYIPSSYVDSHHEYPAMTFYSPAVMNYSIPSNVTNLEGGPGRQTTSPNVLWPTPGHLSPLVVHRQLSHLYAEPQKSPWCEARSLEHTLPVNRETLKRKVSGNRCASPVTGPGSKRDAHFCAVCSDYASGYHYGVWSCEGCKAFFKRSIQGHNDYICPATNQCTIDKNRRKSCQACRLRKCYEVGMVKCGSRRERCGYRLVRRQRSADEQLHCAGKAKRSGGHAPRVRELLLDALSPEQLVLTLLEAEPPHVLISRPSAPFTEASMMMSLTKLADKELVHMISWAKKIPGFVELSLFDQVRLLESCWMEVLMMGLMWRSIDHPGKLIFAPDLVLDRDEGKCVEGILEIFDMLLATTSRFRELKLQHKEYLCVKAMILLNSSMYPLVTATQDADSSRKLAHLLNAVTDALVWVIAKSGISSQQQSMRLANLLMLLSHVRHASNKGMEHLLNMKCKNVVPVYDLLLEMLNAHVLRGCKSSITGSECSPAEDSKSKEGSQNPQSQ

Compound | inhibition (17β-HSD1 (Homo sapiens) [1]) | inhibition (17β-HSD1 (Homo sapiens) [2]) | also measured
O=c1ccc2ccc(-c3ccccc3)cc2o1 | 10% | inactive | 
CC(=O)c1cc2ccc(OS(=O)(=O)C(F)(F)F)cc2oc1=O | 100% | 60% | Activity [3]: inactive; Activity [4]: inactive; inhibition (17β-HSD2 (Homo sapiens) [5]): inactive; inhibition (17β-HSD2 (Homo sapiens) [6]): inactive
Cc1ccc(-c2ccc3oc(=O)ccc3c2)cc1 | inactive | inactive | 
Cc1ccc(-c2ccc3ccc(=O)oc3c2)cc1 | 29% | 10% | 
CCOC(=O)c1cc2cc(-c3ccc(Cl)cc3)ccc2oc1=O | 14% | 10% | 
COc1ccc(-c2ccc3oc(=O)ccc3c2)cc1 | 26% | 7% | 
CC(=O)c1cc2cc(-c3ccc(Cl)cc3)ccc2oc1=O | inactive | inactive | 
CC(=O)c1cc2cc(-c3ccc(C)cc3)ccc2oc1=O | inactive | inactive | 
COc1ccc2cc(C(C)=O)c(=O)oc2c1 | 25% | 23% | inhibition (17β-HSD2 (Homo sapiens) [5]): inactive; inhibition (17β-HSD2 (Homo sapiens) [6]): inactive
CCOC(=O)c1cc2ccc(-c3ccc(OC)cc3)cc2oc1=O | 1% | inactive | 
CC(=O)c1cc2ccc(-c3ccc(Cl)cc3)cc2oc1=O | 17% | 12% | 
COc1ccc(-c2ccc3cc(C(C)=O)c(=O)oc3c2)cc1 | 86% | 48% | Activity [3]: inactive; Activity [4]: inactive; inhibition (17β-HSD2 (Homo sapiens) [5]): inactive; inhibition (17β-HSD2 (Homo sapiens) [7]): inactive; inhibition (17β-HSD2 (Homo sapiens) [6]): inactive
O=c1ccc2cc(-c3ccc(O)cc3)ccc2o1 | 30% | 4% | 
CC(=O)c1cc2ccc(-c3ccc(C)cc3)cc2oc1=O | 72% | 40% | inhibition (17β-HSD2 (Homo sapiens) [5]): inactive; inhibition (17β-HSD2 (Homo sapiens) [7]): inactive
CCOC(=O)c1cc2cc(-c3ccc(OC)cc3)ccc2oc1=O | 7% | inactive | 
CC(=O)c1cc2ccc(-c3ccc(O)cc3)cc2oc1=O | 100% | 76% | Activity [3]: inactive; Activity [4]: inactive; inhibition (17β-HSD2 (Homo sapiens) [5]): inactive; inhibition (17β-HSD2 (Homo sapiens) [7]): inactive; inhibition (17β-HSD2 (Homo sapiens) [6]): inactive
CC(=O)c1cc2ccc(-c3ccc(F)cc3)cc2oc1=O | 13% | 6% | 
CCOC(=O)c1cc2cc(-c3ccccc3)ccc2oc1=O | 21% | inactive | 

Compound | inhibition (17β-HSD1 (Homo sapiens) [1]) | inhibition (17β-HSD1 (Homo sapiens) [2]) | also measured
CCOC(=O)c1cc2ccc(-c3ccccc3)cc2oc1=O | 7% | inactive | 
CCOC(=O)c1cc2cc(-c3ccc(F)cc3)ccc2oc1=O | 21% | 21% | 
O=c1ccc2ccc(-c3ccc(O)cc3)cc2o1 | 43% | inactive | 
O=c1ccc2cc(-c3ccc(Cl)cc3)ccc2o1 | 10% | inactive | 
CC(=O)c1cc2cc(-c3ccc(F)cc3)ccc2oc1=O | 59% | 15% | 
CCOC(=O)c1cc2ccc(-c3ccc(C)cc3)cc2oc1=O | 9% | 11% | 
CC(=O)c1cc2cc(-c3ccccc3)ccc2oc1=O | inactive | inactive | 
CCOC(=O)c1cc2ccc(-c3ccc(Cl)cc3)cc2oc1=O | inactive | inactive | 
O=c1ccc2ccc(OS(=O)(=O)C(F)(F)F)cc2o1 | 9% | inactive | 
COc1ccc(-c2ccc3ccc(=O)oc3c2)cc1 | 10% | inactive | 
COc1ccc(-c2ccc3oc(=O)c(C(C)=O)cc3c2)cc1 | inactive | inactive | 
C[C@]12CC[C@H]3C(=CCc4cc(O)ccc43)[C@@H]1CCC2=O |  |  | RBA [3]: 0.15%; RBA [4]: 1.4%
CCOC(=O)c1cc2cc(Br)ccc2oc1=O | inactive | inactive | 
CCOC(=O)c1cc2cc(-c3ccc(C)cc3)ccc2oc1=O | 16% | 6% | 
O=c1ccc2cc(-c3ccccc3)ccc2o1 | 18% | inactive | 
CCOC(=O)c1cc2ccc(OS(=O)(=O)C(F)(F)F)cc2oc1=O | inactive | inactive | 
O=c1ccc2cc(Br)ccc2o1 | inactive | inactive | 
O=c1ccc2ccc(-c3ccc(Cl)cc3)cc2o1 | 9% | inactive | 
